Screens from PubChem BioAssay.
An excerpt weighted towards active compounds, which were near 12% of everything screened.
WT yeast gro inh: growth inhibition of WT yeast, mitochondrial fusion screen | inhibition, % at 10 µM | mitochondrial fusion phenotypic screen, WT strain | 190,000 compounds, 2.1% hits | AID 1362; in the data active means inhibition above about 58%; tested in S. cerevisiae
KCC2 mod: modulates chloride dependent transport by human KCC2 | Q9H2X9 | KCC2 cells, thallium flux FluoZin-2 fluorescence | B-score of Tl+ flux slope (higher = more flux/activation; lower = inhibition) at 10 µM | 190,000 compounds, 2.2% hits | AID 1456;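 active means thallium flux slope and its plate-corrected score both differing from the plate sample mean at a set confidence after two filtering rounds, in either direction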;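 further: slope of fluorescence scaled to starting intensity during 10 to 20 s after thallium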
Diaphorase act: counter-screen for diaphorase-based assays: diaphorase activators and chemical reducers. Diaphorase/resazurin coupled assay, resorufin fluorescence, 16 min; hits give high values; 1 = vehicle wells, 0 = NADH-free wells. activation factor at 20 µM. 190,000 compounds, 0.005% hits. AID 1229;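 active means diaphorase activity raised at least twofold by the compound at 20 µM; inactive means activation factor below 2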
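test system = bacterial diaphorase enzyme (C. kluyveri) | quantity = enzyme 0.07 U/mL final | reagent = NADH substrate 0.114 mM plus resazurin dye 0.1 mM, final | incubation = 16 min enzyme reaction, ambient temperature | buffer or medium = HEPES pH 7.4 buffer with MgCl2 and Tween 20 | signal = fluorescence of resorufin, 544 nm excitation, 590 nm emission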
Diaphorase inh: diaphorase inhibition or chemical oxidation counter-screen; 190,000 compounds, 0.69% hits; inhibition, % at 20 µM; diaphorase resazurin-to-resorufin fluorescence, NADH, 16 min; bacterial (C. kluyveri) enzyme, not human;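 active means primary screen inhibition at 20 µM above a set limit, cut at about 50% in these data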;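 further: plate controls were DMSO with full reaction for no effect and wells lacking NADH for full effect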
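Assay system: diaphorase enzyme from Clostridium kluyveri. Quantity: enzyme working solution with 0.14 U/mL diaphorase. Schedule: reaction incubation of 16 min at room temperature. Technique: resorufin fluorescence, excitation 544 nm, emission 590 nm. Controls: No-NADH positive control and DMSO neutral control.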
ROMK primary: human ROMK K+ channel modulation, primary screen | AID 1918 | P48048 | B-score at 10 µM | Tet-inducible ROMK, thallium flux fluorescence; actives lie on both sides | 130,000 compounds, 2% hits;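 active means signal ratio slope over the read window, or its plate-corrected B-score, at least 3 SD from the plate mean, either direction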;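 further: B-score of the F/F0 ratio slope over 7 to 12 s after thallium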
Target sequence (P48048 whole entry, looked up): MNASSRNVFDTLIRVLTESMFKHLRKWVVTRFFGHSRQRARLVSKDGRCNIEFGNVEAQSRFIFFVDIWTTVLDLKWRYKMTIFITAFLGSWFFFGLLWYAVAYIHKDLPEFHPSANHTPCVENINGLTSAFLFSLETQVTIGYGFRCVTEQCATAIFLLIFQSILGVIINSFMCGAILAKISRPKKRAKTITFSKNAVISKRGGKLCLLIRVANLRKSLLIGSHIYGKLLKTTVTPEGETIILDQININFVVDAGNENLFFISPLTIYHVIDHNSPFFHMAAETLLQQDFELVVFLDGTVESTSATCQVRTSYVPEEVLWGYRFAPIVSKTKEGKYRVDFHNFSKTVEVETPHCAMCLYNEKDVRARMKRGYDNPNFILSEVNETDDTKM
L major viab: Leishmania major promastigote growth inhibition. Leishmania major promastigotes, resazurin fluorescence viability. inhibition, % at 10 µM. 200,000 compounds, 9% hits. AID 1063; in the data active means inhibition above about 50%;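 further: promastigotes grown with compound for 44 hours at 28 °C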
The depositor's hits bear a star; / = no result given.

SMILES	WT yeast gro inh	KCC2 mod	Diaphorase act	Diaphorase inh	ROMK primary	L major viab
Cc1cccc(-n2c(=S)[nH]c3c(oc4ccccc43)c2=O)c1	20	0.19	0.4	64*	2.4	58*
COC(=O)C1C(c2ccccc2)C(C(=O)OCc2ccco2)C1c1ccccc1 (stereo not drawn)	76*	-0.11	0.9	11	-0.41	7
CCCc1[nH]nc2c1C(C1CCCCC1)C(C#N)=C(N)O2 (stereo not drawn)	4	/	0.8	19	/	93*
COc1cccc(N/C(SCc2cccc([N+](=O)[O-])c2)=C(/C#N)C(=O)NCc2cccs2)c1	13	-1.5	0.9	10	-0.22	87*
O=C(COC(=O)CCS(=O)(=O)c1ccc(Cl)cc1)NCCc1ccc(Cl)cc1Cl	-8	0.95	0.9	8	0.057	-8
Cc1ccc(NCC(=O)N/N=C/c2cc3ccccc3nc2Cl)cc1	68*	/	0.7	35	0.77	84*
CSc1ccc(/C=N/NC(=O)c2ccccc2Cl)cc1	-8	-0.058	0.4	58*	2.6	4
Cc1[nH]n(-c2ccc([N+](=O)[O-])cc2)c(=O)c1C=NCCN1CCN(C(=O)C(C)C)CC1	63*	1.4	1.1	-10	-1.1	-2
CC(C)C(=O)c1ccc(O)c(O)c1	/	0.37	/	/	/	/
CCC1(C)N=c2c(c(=O)n(C)c(=O)n2C)=NO1 (stereo not drawn)	-17	0.81	0.9	5	-0.12	0
O=C(/C=C/c1cccc2ccccc12)c1ccncc1	7	-0.59	0.8	24	/	100*
CCOc1ccc(NS(=O)(=O)c2ccc(N)cc2)cc1	24	-0.21	0.8	20	/	15
Cc1cccc(NC(=O)Cn2c(C)c(C#N)c3ccccc32)c1C	10	0.74	0.9	10	/	1
CCc1cccc(N=c2c([N+](=O)[O-])nn(-c3ccc(Cl)cc3)n2O)c1	19	0.1	0.7	31	-0.56	37
CC(NC(=O)C1(C)CC1(Br)Br)C(C)(C)C (stereo not drawn)	1	0.3	1	4	/	-6
FC(F)(F)c1cc(-c2ccco2)nc(NCc2ccccc2)n1	41	/	0.9	6	0.053	2
Cc1nn(Cc2ccccc2Cl)c(C)c1NC(=O)NC12CC3CC(CC(C3)C1)C2	73*	0.33	1	4	/	17
Cc1ccc(-c2nn(C)c(=O)c3ccccc23)cc1CNC(=O)Cn1nc(-c2ccccc2)c2ccccc2c1=O	14	-0.51	1	4	/	-6
OC(COc1ccc(Br)cc1)CN1CCOCC1 (stereo not drawn)	-8	0.19	0.8	16	1.1	-2
CC(=O)c1cccc(NC(=O)COC(=O)C2=COCCO2)c1	-1	0.47	1	4	0.092	-11
CC1(c2ccccc2)CC(C)(C)N(C(=O)CSc2nnc(N)s2)c2ccccc21 (stereo not drawn)	15	-0.6	0.8	24	/	15
CC1(C)Oc2cc(N)c([N+](=O)[O-])cc2O1	-24	0.0019	0.9	10	/	0
O=C(c1ccccc1)N1CCN(C2c3cccc4cccc(c34)C2NS(=O)(=O)c2ccccc2)CC1 (stereo not drawn)	11	-0.01	0.7	34	/	99*
COc1ccc2o/c(=N\O)c(C(=O)Nc3ccccc3OC)cc2c1	-4	0.3	0.9	10	/	97*
COc1ccc(C(=O)COC(=O)CNC(=O)c2ccc(OC)cc2)cc1	-1	0.002	1	4	-0.87	0
SMILES	WT yeast gro inh	KCC2 mod	Diaphorase act	Diaphorase inh	ROMK primary	L major viab
COc1ccc(CN2CCC(CO)(Cc3ccccc3C(F)(F)F)CC2)c(F)c1	27	0.14	0.9	11	-1.4	77*
O=C(CCCN1C(=O)c2cccc3cccc(c23)C1=O)N1CCN(c2ccccc2O)CC1	11	-0.15	0.7	30	-0.88	70*
CCCCNCC(O)(c1ccc(Cl)cc1)c1ccc(Cl)cc1	19	-0.41	1	4	-0.97	90*
COc1cc(OC)c(CN2CCC(CO)(CCOc3ccccc3)CC2)c(OC)c1	4	1.5	1.2	-17	-0.44	2
COc1cc(SC)ccc1C(=O)Nc1c(Cl)cncc1Cl	15	-0.12	0.9	7	0.17	95*
CC(C)CNC(=O)COc1cccc(C(=O)NCc2ccccc2)c1	-9	-0.65	1	2	0.14	52*
